Test results published in publication PMC2833353 (Cancer research, 2009).
Where a SMILES comes first, the peptide text is derived from it. Bridges are numbered along the chain shown (N, C = ends). The star is where a group is joined. DOTA = O=C(O)CN1CCN(CC(=O)O)CCN(CC(=O)*)CCN(CC(=O)O)CC1

Experiments:
U87MG cells = settings: read-out: IC50, competition binding of 125I-echistatin on U87MG cells; cited from earlier work
[1] = molecular target: integrin αvβ3 (Homo sapiens) (UniProt P06756); settings: cited from earlier work
[2] = In vivo biodistribution study in U87MG tumor-bearing mice; settings: female, athymic nude (nu/nu), mouse, iv, total radioactivity; for tissue uptake at 24 h: kidneys; for tissue to tissue ratio at 4 h: tumor / blood
In short: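 Female athymic nu/nu mice with subcutaneous shoulder U87MG xenografts (2 × 10^7 cells; tumors ~8–10 mm) were anesthetized and given ~100 μCi of 64Cu-DOTA-labeled knottin peptide by tail vein, then sacrificed at 0.5, 1, 4 or 24 h. Tumor, blood, kidneys and other organs were weighed and gamma-counted against a tracer aliquot, giving %ID/g and tumor-to-organ ratios. Mean ± SD, ≥3 mice.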

Sequence of integrin αvβ3 (Homo sapiens) (P06756 31-1048, chain 1 of 2): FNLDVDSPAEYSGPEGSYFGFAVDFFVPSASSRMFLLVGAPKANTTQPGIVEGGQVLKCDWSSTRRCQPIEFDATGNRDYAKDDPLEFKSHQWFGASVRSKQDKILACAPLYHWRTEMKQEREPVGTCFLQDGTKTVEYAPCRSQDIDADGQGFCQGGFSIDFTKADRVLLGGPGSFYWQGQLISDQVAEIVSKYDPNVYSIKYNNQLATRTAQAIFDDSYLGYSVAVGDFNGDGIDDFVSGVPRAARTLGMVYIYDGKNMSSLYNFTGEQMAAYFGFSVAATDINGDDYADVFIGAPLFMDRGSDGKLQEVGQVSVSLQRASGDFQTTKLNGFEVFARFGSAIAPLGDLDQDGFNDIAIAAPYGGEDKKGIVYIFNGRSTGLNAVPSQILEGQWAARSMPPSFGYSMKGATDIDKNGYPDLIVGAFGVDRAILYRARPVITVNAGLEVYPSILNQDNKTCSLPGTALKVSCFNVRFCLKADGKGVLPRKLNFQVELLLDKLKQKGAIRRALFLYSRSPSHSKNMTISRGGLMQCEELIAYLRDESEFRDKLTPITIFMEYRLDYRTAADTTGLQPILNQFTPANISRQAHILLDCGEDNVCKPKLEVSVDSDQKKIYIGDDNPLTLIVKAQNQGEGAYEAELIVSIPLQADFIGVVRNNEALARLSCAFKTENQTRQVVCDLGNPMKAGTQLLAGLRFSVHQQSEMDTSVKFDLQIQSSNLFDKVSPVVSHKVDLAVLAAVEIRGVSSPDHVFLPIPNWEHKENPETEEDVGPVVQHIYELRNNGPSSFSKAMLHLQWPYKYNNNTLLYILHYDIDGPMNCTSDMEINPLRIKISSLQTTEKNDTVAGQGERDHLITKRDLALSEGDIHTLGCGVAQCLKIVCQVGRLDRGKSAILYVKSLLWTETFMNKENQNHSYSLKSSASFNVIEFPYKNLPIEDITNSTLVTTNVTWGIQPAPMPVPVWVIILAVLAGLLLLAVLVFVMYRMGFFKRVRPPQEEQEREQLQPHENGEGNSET
Sequence of integrin αvβ3 (Homo sapiens) (P05106 27-788, chain 2 of 2, further chain): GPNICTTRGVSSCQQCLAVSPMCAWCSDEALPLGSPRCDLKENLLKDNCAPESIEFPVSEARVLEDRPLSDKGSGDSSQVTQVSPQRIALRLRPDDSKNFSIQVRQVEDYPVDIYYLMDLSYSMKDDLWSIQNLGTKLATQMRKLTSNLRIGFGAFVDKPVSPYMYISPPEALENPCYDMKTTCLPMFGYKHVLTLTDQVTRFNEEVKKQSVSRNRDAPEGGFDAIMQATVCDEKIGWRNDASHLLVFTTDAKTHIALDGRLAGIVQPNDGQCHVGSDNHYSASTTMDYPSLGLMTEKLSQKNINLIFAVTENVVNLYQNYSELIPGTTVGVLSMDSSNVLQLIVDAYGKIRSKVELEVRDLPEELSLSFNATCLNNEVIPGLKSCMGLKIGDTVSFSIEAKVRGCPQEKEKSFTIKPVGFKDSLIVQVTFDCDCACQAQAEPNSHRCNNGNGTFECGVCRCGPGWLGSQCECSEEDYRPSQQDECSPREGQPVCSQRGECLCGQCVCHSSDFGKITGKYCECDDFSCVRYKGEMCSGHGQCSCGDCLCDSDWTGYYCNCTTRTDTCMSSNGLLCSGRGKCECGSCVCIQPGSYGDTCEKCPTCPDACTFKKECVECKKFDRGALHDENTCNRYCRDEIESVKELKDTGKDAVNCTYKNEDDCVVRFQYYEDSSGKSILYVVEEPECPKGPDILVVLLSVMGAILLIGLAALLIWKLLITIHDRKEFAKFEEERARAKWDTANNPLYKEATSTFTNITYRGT
Sequence of Echistatin (P17347 131-179): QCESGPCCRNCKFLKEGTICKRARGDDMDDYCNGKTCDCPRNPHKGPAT

| Compound | IC50 (U87MG cells) | Kd [1] | tissue uptake at 24 h [2] | tissue to tissue ratio at 4 h [2] |
| --- | --- | --- | --- | --- |
| Echistatin (from UniProt P17347) | – | 0.36 nM | – | – |
| CC(C)C[C@@H]1NC(=O)[C@@H]2CSSC[C@@H](C(=O)NCC(N)=O)NC(=O)[C@H](Cc3ccccc3)NC(=O)CNC(=O)[C@H](CC(N)=O)NC(=O)[C@@H]3CCCN3C(=O)CNC(=O)[C@@H]3CSSC[C@H](NC(=O)[C@H](CO)NC(=O)[C@H]([C@@H](C)O)NC(=O)[C@@H]4CCCN4C(=O)[C@H](C)NC(=O)[C@H](Cc4c[nH]c5ccccc45)NC(=O)[C@H](CC(=O)O)NC(=O)CNC(=O)[C@H](CCCNC(=N)N)NC(=O)CNC(=O)[C@H](CCC(N)=O)NC(=O)[C@@H]4CCCN4C(=O)[C@@H](NC(=O)CNC(=O)CN4CCN(CC(=O)O)CCN(CC(=O)O)CCN(CC(=O)O)CC4)CSSC[C@H](NC(=O)CNC(=O)[C@H](C)NC1=O)C(=O)N[C@@H](C(C)C)C(=O)N3)C(=O)N[C@@H](CO)C(=O)N[C@@H](CCC(N)=O)C(=O)N[C@@H](CC(=O)O)C(=O)N[C@@H](CO)C(=O)N[C@@H](CC(=O)O)C(=O)N2 [^64Cu-DOTA-2.5D, metal not drawn] ({DOTA}-GCPQGRGDWAPTSCSQDSDCLAGCVCGPNGFCG-NH2; disulfide 2-24, 14-26, 20-32; C-terminus assumed) | – | – | 1.25 ± 0.11 %ID/g | 24.9 ± 2.62 |
| CC(C)C[C@@H]1NC(=O)[C@@H]2CSSC[C@@H](C(=O)NCC(N)=O)NC(=O)[C@H](Cc3ccccc3)NC(=O)CNC(=O)[C@H](CC(N)=O)NC(=O)[C@@H]3CCCN3C(=O)CNC(=O)[C@@H]3CSSC[C@H](NC(=O)[C@H]([C@@H](C)O)NC(=O)[C@H](CC(C)C)NC(=O)[C@@H]4CCCN4C(=O)[C@@H]4CCCN4C(=O)[C@H](CC(N)=O)NC(=O)[C@H](CC(=O)O)NC(=O)CNC(=O)[C@H](CCCNC(=N)N)NC(=O)[C@@H]4CCCN4C(=O)[C@H](CCCNC(=N)N)NC(=O)[C@@H]4CCCN4C(=O)[C@@H](NC(=O)CNC(=O)CN4CCN(CC(=O)O)CCN(CC(=O)O)CCN(CC(=O)O)CC4)CSSC[C@H](NC(=O)CNC(=O)[C@H](C)NC1=O)C(=O)N[C@@H](C(C)C)C(=O)N3)C(=O)N[C@@H](CO)C(=O)N[C@@H](CCC(N)=O)C(=O)N[C@@H](CC(=O)O)C(=O)N[C@@H](CO)C(=O)N[C@@H](CC(=O)O)C(=O)N2 [^64Cu-DOTA-2.5F, metal not drawn] ({DOTA}-GCPRPRGDNPPLTCSQDSDCLAGCVCGPNGFCG-NH2; disulfide 2-24, 14-26, 20-32) | – | – | 1.09 ± 0.15 %ID/g | 42.3 ± 8.65 |
